Rows were chosen to be rich in hits. Some 1.3% of all compounds tested hit in one or more screens of this group.
CHT inh: inhibitors of human choline transporter CHT | B-score at 10 µM | 310,000 tested, 0.86% active | CHT-expressing cells, membrane potential dye, choline response; stronger effect = lower value | AID 488975, 2010;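 active = B-score over 3 SD under the library average, and starting fluorescence ratio not unusually high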;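 note: choline stimulus applied at its EC90 after an EC20 pre-addition; B-score computed on integrated fluorescence ratio after choline addition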
Target sequence (Q9GZV3 whole entry, looked up): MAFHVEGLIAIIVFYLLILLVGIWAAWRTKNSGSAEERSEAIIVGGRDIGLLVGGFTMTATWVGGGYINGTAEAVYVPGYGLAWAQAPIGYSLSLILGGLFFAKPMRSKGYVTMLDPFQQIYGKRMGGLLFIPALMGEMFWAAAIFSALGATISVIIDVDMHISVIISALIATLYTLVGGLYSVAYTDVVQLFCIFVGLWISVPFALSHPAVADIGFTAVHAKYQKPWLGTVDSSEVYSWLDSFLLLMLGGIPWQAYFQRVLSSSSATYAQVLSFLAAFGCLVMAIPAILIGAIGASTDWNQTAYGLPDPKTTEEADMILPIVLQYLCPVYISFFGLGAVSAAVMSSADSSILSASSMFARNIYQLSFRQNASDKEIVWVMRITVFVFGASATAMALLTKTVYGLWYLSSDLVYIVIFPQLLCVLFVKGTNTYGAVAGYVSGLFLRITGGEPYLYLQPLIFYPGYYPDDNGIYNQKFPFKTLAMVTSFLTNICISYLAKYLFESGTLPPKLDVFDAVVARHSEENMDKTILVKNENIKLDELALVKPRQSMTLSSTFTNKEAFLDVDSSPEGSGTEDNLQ
procasp7 counter: procaspase-7 activators, primary screen, counter-screen for procaspase-3 activator project, biochemical, absorbance, HTS, human; recombinant procaspase-7, Ac-DEVD-pNA absorbance 405 nm; D23A/D198A/D206A triple mutant, cannot self-cleave; scale: DMSO 0, 5 µM enzyme 100; activation, % at 8.5 µM; 330,000 tested, 0.093% active;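 active = percent activation above the screen-wide mean plus 3 SD, cut at about 25% in these data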
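Test system: Procaspase-7 triple mutant (PC-7 D3A). Also added: Ac-DEVD-pNA substrate, 400 µM as added. Schedule: 1 h enzyme–compound preincubation and 2 h substrate reaction, both 25 °C. Signal: p-Nitroaniline absorbance at 405 nm, read at 0 and 120 min. Control set: low DMSO alone, high DMSO plus 5 µM PC-7.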
CHT PAM: CHT positive allosteric modulators, primary screen, cell-based, membrane potential dye, choline EC20 | High affinity choline transporter 1 (Homo sapiens), Q9GZV3 | CHT-expressing cells; stronger effect = higher value; LV-AA mutant CHT in HEK293 cells | B-score at 10 µM | 310,000 tested, 0.49% active | AID 488977, 2010;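 active = initial fluorescence not abnormally high and integrated response B-score, plate-corrected, over 3 SD above library mean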
proCasp3 act: activators of human procaspase-3 D3A mutant, primary screen, biochemical, absorbance, PC-3 D3A mutant, single concentration; Caspase-3 (Homo sapiens), P42574; recombinant procaspase-3 D3A, Ac-DEVD-pNA absorbance 405 nm; activation, % at 8.5 µM; 330,000 tested, 0.11% active; AID 463141, 2010;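 active = activation above the mean of all tested compounds plus 3 SD, cut at about 21% in these data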;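 note: 0% = DMSO alone and 100% = DMSO wells spiked with extra 5 µM PC-3 D3A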
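Compound: 8.5 µM single point, 0.8% DMSO / Material: Autoprocessing-dead procaspase-3 D3A mutant enzyme / Timing: 1 h preincubation plus 2 h reaction at 25 °C / Medium: Zinc-free HEPES/NaCl buffer with 0.01% Triton X-100 at pH 7.4 / Technique: 405 nm absorbance of p-nitroaniline, reads at 0 and 120 min / Repeats: one well per compound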
CHT act confirm: CHT activators, confirmation, cell-based, membrane potential dye, duplicate | shares compounds with CHT PAM | CHT-expressing cells, membrane potential dye fluorescence (FDSS); % of choline EC20–EC90 response window; HEK293 expressing CHT LV-AA mutant; choline added at its EC20 | activation, % at 10 µM | 2,500 tested, 91% active | AID 504833, 2011;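 active = primary screen active, with duplicate mean activation above negative control mean plus 3 SD, cut at about 11% in these data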
HEK293 MP dye: membrane potential response in parental HEK293 cells, counter-screen for CHT activator project, cell-based, membrane potential dye | shares compounds with CHT PAM | 2,500 tested, 62% active | ratio readout change at 10 µM, hits read low | membrane potential dye fluorescence (FDSS); measured after EC20 choline addition;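 active = duplicate-averaged ratio beyond 3 SD from buffer wells, up or down, though filed actives are nearly all decreases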
The depositor's hits bear a star; i = inactive; x = no result given.

SMILES	CHT inh	procasp7 counter	CHT PAM	proCasp3 act	CHT act confirm	HEK293 MP dye
Nc1cnnc(N/N=C\c2ccccc2)c1Cl	i	-1.1	6.37*	-3.2	57.0*	-54.3*
CN(C)C(/C=C/Nc1cccc(Br)c1)=C(C#N)C#N	i	4.6	i	-0.1	49.1*	-42.4*
COCCNC(=O)CSc1cc(=O)n(C)c2cc(Cl)ccc12	i	4.0	i	-10.0	x	x
Cc1oc(-c2ccc(Cl)cc2)nc1CN1CCC(C(=O)NCCCN2CCCC(C)C2)CC1 (stereo not given)	i	2.5	i	2.6	54.8*	-28*
Cc1ccc(C(C(=O)NC2CCCCC2)N(Cc2ccco2)C(=O)Cc2c[nH]c3ccccc23)o1 (stereo not given)	i	4.8	6.41*	-4.0	26.0*	i
CCCCN(CC(=O)Nc1c(C)cccc1CC)C(=O)SCC	i	13.9	9.1*	0.3	12.6*	i
Cc1n[nH]c(C)c1N1C(=O)c2cccc3cc(Br)cc(c23)C1=O	i	20.3	i	-7.0	x	x
Cc1c(C)c2ccc(OC(C)C(=O)NCCCn3ccnc3)c(C)c2oc1=O (stereo not given)	i	-6.5	i	5.5	62.1*	-36.3*
CC(=O)CSc1nnc(C(F)(F)F)n1C	i	11.2	i	-2.2	x	x
COc1ccc(N(CC(=O)NCc2ccco2)C(=O)CNS(=O)(=O)c2ccc(Cl)cc2)cc1	i	3.8	i	0.2	x	x
Cc1cc(=O)n2c3ccccc3n(CC(O)CN3CCN(CCO)CC3)c2c1C#N (stereo not given)	i	9.6	i	-1.9	46.1*	-33.7*
COc1ccc(C(CCNCc2ccc(OC(C)C)cc2)c2ccccc2OC)cc1 (stereo not given)	i	-2.8	6.75*	6.9	13.8*	i
Cc1cc(N/N=C/c2ccco2)c2ccccc2n1	i	-0.3	i	8.7	x	x
COc1ccc2nc(Nc3ccc4c(c3)OCO4)sc2c1	i	-4.8	i	2.2	x	x
CCOc1ccc(C(=O)N[C@H](C(=O)NNC(=O)c2cccs2)C(C)C)cc1	x	4.5	x	0.4	x	x
CN(CC(=O)Nc1ccccc1C(F)(F)F)C(=O)C1CCN(S(=O)(=O)c2ccc3c(c2)OCCO3)CC1	i	16.8	i	4.5	x	x
O=C(NC1CCCC1)C(c1ccc(F)cc1)N(Cc1ccc(F)cc1)C(=O)c1ccn[nH]1 (stereo not given)	i	5.0	i	-4.1	25.4*	i
Cc1ccc(NCC(=O)c2ccc([N+](=O)[O-])cc2)cc1	i	-18.9	6.43*	-8.3	11.1*	-22.9*
O=C(NCCCn1ccnc1)c1cc(-c2ccc(Cl)cc2)nc2ccccc12	i	10.1	i	9.2	x	x
CC(=O)c1cccc(Nc2nc(=O)c3cccnc3s2)c1	i	0.1	6.96*	7.2	48.4*	-43.8*
COc1ccc(C(=O)OCC(=O)Nc2ccc(Cl)c(C(F)(F)F)c2)c(OC)c1OC	i	8.8	7.61*	3.0	4.1	i
CCn1c(SCC(=O)N2CCCc3ccccc32)nc2c(c1=O)SC(C)C2 (stereo not given)	i	-1.9	i	0.9	x	x
CCN(CC)CCCNc1cc(C)nc2cc(-c3cccs3)nn12	i	13.8	9.09*	10.0	62.0*	-84.2*
COc1cccc(C(=O)C2CCCN(Cc3cccn3-c3ccccn3)C2)c1 (stereo not given)	i	0.5	9.65*	-0.5	45.7*	-25.6*
COCCNC(=O)/C(C#N)=C/c1c(N2CCCCCC2)nc2c(C)cccn2c1=O	i	1.8	i	0.3	x	x
SMILES	CHT inh	procasp7 counter	CHT PAM	proCasp3 act	CHT act confirm	HEK293 MP dye
COc1ccc(OC)c2c(C)cc(NCCN3CCOCC3)nc12	i	-5.9	9.19*	0.5	65.2*	-60.1*
COc1ccc(-c2nnc(SC(C)C(=O)NCc3ccc4c(c3)OCO4)n2Cc2ccco2)cc1 (stereo not given)	i	10.0	16.2*	0.0	61.7*	i
CC(=O)Nc1ccc(S(=O)(=O)N[C@@H](C)C(=O)NC2CCCc3ccccc32)cc1 (stereo not given in full)	x	14.0	x	0.9	x	x
CC(OC(=O)Cn1cnc2c1c(=O)n(C)c(=O)n2C)C(=O)Nc1ccc(Cl)cc1 (stereo not given)	i	7.4	i	-5.3	x	x
CCOc1ccc(Nc2nc(NCC3CCCO3)c3ccccc3n2)cc1 (stereo not given)	i	-1.6	i	2.4	22.9*	-31.2*
Cc1ccc(C(C)NC(=O)C2CCCO2)cc1C (stereo not given)	i	-0.6	i	2.8	x	x
CN1CCN(c2c(F)cc3c(=O)c(C(=O)O)cn4c3c2SCC4)CC1	i	11.5	9.9*	-0.9	23.4*	-69.3*
Cc1cccc(CN2CCC(CNC(=O)CSc3cc(=O)n(C)c4cc(Cl)ccc34)CC2)c1	i	-4.0	6.37*	3.3	20.9*	i
COc1ccc(C=C2C(=O)OC(C)(C)OC2=O)cc1OC	i	4.5	i	2.6	x	x
CC[n+]1cc(-c2ccccc2)nc(N2CCOCC2)n1	i	-3.9	i	8.0	41.5*	-38.8*
Cc1cc(N2CCN(C3CCCCC3)CC2)n2nc(C)nc2n1	i	1.7	8.94*	1.9	56.0*	-56.3*
CCC(C(=O)NCCc1c[nH]c2ccc(C)cc12)c1ccccc1 (stereo not given)	i	4.9	i	-4.8	x	x
COc1ccccc1CN(C)C(=O)c1ccc(COc2ccccc2)cc1	i	4.7	i	3.3	x	x
COc1ccc(CNCCC(c2ccc(F)cc2)c2ccc(OC)cc2)cc1 (stereo not given)	i	0.6	i	5.0	-0.3	i
Clc1ccc(C[n+]2cc(-c3ccccc3)n3c2CCCCC3)c(Cl)c1	i	4.4	i	-3.4	x	x
COc1ccc(N2CCOCC2)c(NC(=O)c2ccc(Br)o2)c1	i	-2.8	i	0.3	x	x
COc1ccc(N2CCN(C(=O)COC(=O)c3ccccc3OCc3ccc(F)cc3)CC2)cc1	i	10.9	6.83*	3.6	20.5*	i

Screening results (PubChem BioAssay)
